KDM4C inh = KDM4C (human) demethylase inhibition; Q9H3R0; actives 0.15% (n = 96,000); inhibition, % at 12.5 µM; GST-KDM4C 2-372, H3K9me3 peptide, LANCE TR-FRET;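 active = mean replicate inhibition above about 25%, with at least 55% of replicates also reaching it, limit read from the data, passing the limit was not always enough; inconclusive = only one of those two conditions met; inactive = neither condition met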
Target sequence (Q9H3R0 2-372 limits assumed): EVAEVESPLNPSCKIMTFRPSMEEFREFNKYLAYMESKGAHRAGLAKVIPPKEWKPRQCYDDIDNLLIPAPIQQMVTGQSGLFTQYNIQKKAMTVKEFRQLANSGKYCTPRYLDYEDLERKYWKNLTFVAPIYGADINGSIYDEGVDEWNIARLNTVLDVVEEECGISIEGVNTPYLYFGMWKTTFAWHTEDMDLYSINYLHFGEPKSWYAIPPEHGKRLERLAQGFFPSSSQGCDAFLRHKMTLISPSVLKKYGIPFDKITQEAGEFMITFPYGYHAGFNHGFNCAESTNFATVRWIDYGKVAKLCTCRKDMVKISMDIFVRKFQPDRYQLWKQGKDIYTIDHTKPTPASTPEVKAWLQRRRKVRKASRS
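material = GST-tagged GASC-1 (JMJD2C) catalytic fragment, aa 2-372 | amount = enzyme final amount 10 nM | medium = HEPES buffer, pH 7.5, plus ascorbate | also added = H3K9me3 peptide substrate, Fe(II), 2-oxoglutarate | dosing = single dose | times = 30 min demethylation and 1 h detection at room temperature | detection = LANCE TR-FRET | read-out basis = Fall in 671/618 emission ratio as inhibition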
IDH1 mut inh = inhibitors of human IDH1 R132H; O75874; IDH1 R132H reductase, diaphorase/resazurin fluorescence, 60 min; inhibition, % at 10 µM; actives 0.18% (n = 70,000); in the data active = inhibition above about 34%; inconclusive = no clear call, values can overlap the other calls; inactive = below about 11%;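 also: 0% = DMSO and 100% = no enzyme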
T cruzi growth-1 = blocks T. cruzi growth in NIH3T3 culture; inhibition, % at 8.34 µM; T. cruzi beta-gal in NIH3T3, GalScreen luminescence, 90 h; AID 624255; actives 5.9% (n = 77,000);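 active = mean inhibition above about 93%, with at least 55% of replicates each passing it, limit read from the data, passing the limit was not always enough; inconclusive = only one of those two conditions holds; inactive = neither condition holds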
Pf Dd2 inh = P. falciparum Dd2 growth inhibition. actives 2.3% (n = 94,000). SYBR Green, 72 h; hits give low values. activity change, % at 10 µM. AID 1159554; in the data active = activity change below about -80%; inconclusive = no clear call, values can overlap the other calls
T cruzi growth-2 = inhibitors of T. cruzi proliferation; shares compounds with T cruzi growth-1; T. cruzi beta-gal in NIH3T3, GalScreen luminescence, 90 h; inhibition, % at 8.35 µM; actives 72% (n = 5,600);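 active = mean replicate inhibition above about 95% and at least 55% of replicates individually reaching it, limit read from the data; inconclusive = only one of the two criteria is met; inactive = neither criterion is met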
T cruzi growth-3 = Trypanosoma cruzi proliferation inhibition; shares compounds with T cruzi growth-1; T. cruzi beta-gal in NIH3T3, GalScreen luminescence, 90 h; inhibition, % at 2.09 µM; actives 21% (n = 5,600);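 active = mean inhibition above about 95%, with at least 55% of replicates also reaching it, limit read from the data; inconclusive = meets just one of the two conditions; inactive = meets neither condition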;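 also: plate controls were neutral control median for no effect and positive control median for full effect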
NIH3T3 tox = cytotoxicity in mouse NIH/3T3 fibroblasts; shares compounds with T cruzi growth-1; NIH/3T3 viability, CellTiter-Glo ATP luminescence, 90 h; cytotoxicity (signal decrease), % at 8.35 µM; actives 14% (n = 5,600); AID 651742;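 active = mean signal decrease across replicates above about 35% based on untreated-well scatter, with enough replicates individually passing, limit read from the data; inconclusive = no rule stated though some were filed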;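 also: 0% = median of neutral control wells and 100% = median of positive control wells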
3T3 cytotox 2 = kills mouse NIH/3T3 fibroblasts; shares compounds with T cruzi growth-1; NIH/3T3 viability, CellTiter-Glo ATP luminescence, 90 h; inhibition, % at 24.9 µM; actives 56% (n = 5,600);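 active = mean loss of cell viability signal at or above a set limit, and enough replicates individually reaching it; inconclusive = meets only the mean limit or only the replicate share; inactive = meets neither condition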;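 also: 0% = median of neutral control wells and 100% = median of positive control wells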
Starred values were filed as active, the others as inactive; ? = inconclusive; / = no result shown. Only some compounds are listed: those with a hit (about 5.8% of all), similar ones and a draw of the others.

SMILES	KDM4C inh	IDH1 mut inh	T cruzi growth-1	Pf Dd2 inh	T cruzi growth-2	T cruzi growth-3	NIH3T3 tox	3T3 cytotox 2
C[C@H](CO)N1C[C@H](C)[C@@H](CN(C)S(=O)(=O)c2cn(C)cn2)Oc2cc(C#Cc3ccccc3)ccc2S1(=O)=O	-9.0	0.2	104.9*	-64.8	106.4*	87.3	22.9	49.8*
CCCC#Cc1ccc([C@@H]2[C@@H](CO)N3CCCCN(S(=O)(=O)Cc4ccccc4)C[C@H]23)cc1	-0.3	/	94.3	-19.3	/	/	/	/
CS(=O)(=O)N(CC(=O)Nc1cc(C(F)(F)F)ccc1Cl)c1ccc2c(c1)OCCO2	/	-0.4	/	/	/	/	/	/
N#C[C@@H]1N[C@@H](CO)[C@@H]1c1ccc(-c2ccccc2F)cc1	-1.5	/	?	21.4	11.1	-6.5	-5.6	-0.2
COCC(=O)N1CC(=O)N2[C@@H](CO)[C@@H](c3ccc(-c4ccccc4C)cc3)[C@@H]2C1	0.9	/	/	-47.0	/	/	/	/
COc1cccc(NC(=O)N(C)C[C@H]2Oc3cc(C#Cc4ccc(F)cc4)ccc3S(=O)(=O)N([C@H](C)CO)C[C@H]2C)c1	-2.9	-1.9	81.4	-70.5	/	/	/	/
CC(C)CC#Cc1ccc([C@H]2[C@@H](CO)N3CCCCN(C(=O)Nc4ccccc4)C[C@@H]23)cc1	-1.1	/	105.8*	-3.7	98.3*	102.9*	20.6	86.6*
O=C(COc1cccc(NC(=O)c2ccccc2Cl)c1)c1ccc(F)cc1	/	-0.4	/	/	/	/	/	/
CC(C)CC#Cc1ccc2c(c1)O[C@@H](CN(C)Cc1ccccc1)[C@@H](C)CN([C@@H](C)CO)S2(=O)=O	0.6	-0.3	125.3*	-66.9	96.3*	109.5*	11.3	105.7*
C[C@H]1CN([C@@H](C)CO)S(=O)(=O)c2ccc(C#CC3CCCCC3)cc2O[C@@H]1CN(C)C	-3.3	-0.6	109.2*	-47.8	109.0*	81.3	17.6	103.7*
C/C=C/c1ccc([C@H]2[C@@H](CN(C)C(C)=O)N(C(=O)NC(C)C)[C@H]2CO)cc1	/	/	/	11.3	/	/	/	/
C[C@@H]1CN([C@H](C)CO)C(=O)c2cc(Br)cnc2O[C@@H]1CN(C)C(=O)c1ccccc1F	-0.2	-1.3	-12.7	27.0	/	/	/	/
C[C@H]1CN([C@@H](C)CO)S(=O)(=O)c2ccc(C#CCN(C)C)cc2O[C@@H]1CN(C)C(=O)c1ccccc1F	0.6	-1.6	98.9*	-28.7	105.4*	91.5	7.8	16.1
C/C=C/c1ccc([C@H]2[C@@H](CO)N3CCCCN(S(=O)(=O)c4ccc(OC)cc4)C[C@@H]23)cc1	-0.3	/	95.4*	-15.4	110.7*	69.0	-0.2	55.2*
CCCN1CC2(C1)CN(C(=O)CN1CCOCC1)[C@H](CO)c1c2c2ccc(OC)cc2n1C	1.1	/	/	-23.3	/	/	/	/
COc1ccc(S(=O)(=O)N(C)C[C@H]2Oc3cc(C4=CCCC4)ccc3S(=O)(=O)N([C@H](C)CO)C[C@H]2C)cc1	4.2	0.1	122.4*	-37.8	103.4*	61.1	21.7	56.8*
COc1ccccc1CNC(=O)C[C@@H]1CC[C@@H](NC(C)=O)[C@H](CO)O1	-1.4	-0.3	?	-14.7	3.5	-23.8	-14.8	3.3
COc1ccc(C(=O)N2C[C@@H]3[C@H](c4ccccc42)[C@@H](CO)N3C(=O)Cc2ccccn2)cc1	0.2	/	-5.6	-2.9	/	/	/	/
C[C@@H]1CN([C@H](C)CO)C(=O)Cc2cc(NC(=O)Nc3ccc4c(c3)OCO4)ccc2O[C@H]1CN(C)Cc1ccc(C(=O)Nc2ccccc2N)cc1	-0.1	0.0	47.4	5.1	/	/	/	/
C[C@@H]1CN([C@H](C)CO)S(=O)(=O)c2ccc(C#CCN(C)C)cc2O[C@@H]1CN(C)Cc1ccccc1	6.6	-0.1	58.7	-32.1	/	/	/	/
Cc1ccc(S(=O)(=O)N(C)C[C@H]2OCCCC[C@H](C)Oc3ccc(NC(=O)CCCN(C)C)cc3C(=O)N([C@H](C)CO)C[C@H]2C)cc1	4.3	-3.9	-14.4	-57.1	/	/	/	/
COC(=O)C[C@H]1CC[C@H]2[C@H](COc3ccc(NS(=O)(=O)c4ccccc4Cl)cc3C(=O)N2C)O1	-0.6	/	-15.3	/	/	/	/	/
CO[C@H](CN(C)S(=O)(=O)c1cccc(Cl)c1)[C@H](C)CN([C@@H](C)CO)S(=O)(=O)c1cccc(Cl)c1	-1.1	-0.6	99.3*	-52.4	109.7*	24.3	49.3*	57.7*
COCC(=O)N1CCCCN2[C@@H](CO)[C@@H](c3ccc(-c4cccc(C)c4)cc3)[C@@H]2C1	3.0	/	52.7	33.3	/	/	/	/
CCc1cnc(N2[C@@H](C#N)[C@@H](c3ccc(C#CCC4CCCC4)cc3)[C@@H]2CO)s1	-0.6	/	97.1*	-40.5	99.0*	110.9*	-6.3	104.2*
SMILES	KDM4C inh	IDH1 mut inh	T cruzi growth-1	Pf Dd2 inh	T cruzi growth-2	T cruzi growth-3	NIH3T3 tox	3T3 cytotox 2
C[C@@H]1CCCCO[C@@H](CN(C)Cc2ccccc2)[C@@H](C)CN([C@H](C)CO)C(=O)c2cc(NS(=O)(=O)c3ccccc3)ccc2O1	-1.1	1.2	24.0	-3.1	/	/	/	/
CC(C)CC#Cc1ccc([C@H]2[C@H](CO)N3CCCCN(S(=O)(=O)Cc4ccccc4)C[C@@H]23)cc1	-2.2	/	100.2*	?	103.7*	91.6	23.7	106.6*
CC(C)CC#Cc1ccc([C@H]2[C@H]3CN(C(=O)Nc4ccccc4)CCCCN3[C@H]2CO)cc1	8.3	/	100.9*	4.1	98.3*	90.6	26.8	83.3*
C[C@H]1CN([C@@H](C)CO)C(=O)c2cc(NC(=O)C3CCCCC3)ccc2O[C@@H]1CN(C)Cc1ccc(-c2ccccc2)cc1	0.3	/	104.3*	-42.4	109.0*	70.4	32.8	21.1
C[C@H]1CN([C@@H](C)CO)C(=O)c2cccc(N(C)C)c2O[C@@H]1CN(C)Cc1ccc(C(=O)Nc2ccccc2N)cc1	-0.3	0.2	87.2	?	/	/	/	/
C[C@@H]1CN([C@@H](C)CO)C(=O)c2cc(C#CCC3CCCC3)cnc2O[C@H]1CN(C)CC1CCOCC1	10.6	2.6	62.6	-53.8	/	/	/	/
